Measurements from different studies.
Protocols differ between the studies behind these lines.
Target: Ankyrin repeat and protein kinase domain-containing protein 1 (ANKK1, Homo sapiens, UniProt Q8NFD2)
Residues used in one study (Q8NFD2 1-765): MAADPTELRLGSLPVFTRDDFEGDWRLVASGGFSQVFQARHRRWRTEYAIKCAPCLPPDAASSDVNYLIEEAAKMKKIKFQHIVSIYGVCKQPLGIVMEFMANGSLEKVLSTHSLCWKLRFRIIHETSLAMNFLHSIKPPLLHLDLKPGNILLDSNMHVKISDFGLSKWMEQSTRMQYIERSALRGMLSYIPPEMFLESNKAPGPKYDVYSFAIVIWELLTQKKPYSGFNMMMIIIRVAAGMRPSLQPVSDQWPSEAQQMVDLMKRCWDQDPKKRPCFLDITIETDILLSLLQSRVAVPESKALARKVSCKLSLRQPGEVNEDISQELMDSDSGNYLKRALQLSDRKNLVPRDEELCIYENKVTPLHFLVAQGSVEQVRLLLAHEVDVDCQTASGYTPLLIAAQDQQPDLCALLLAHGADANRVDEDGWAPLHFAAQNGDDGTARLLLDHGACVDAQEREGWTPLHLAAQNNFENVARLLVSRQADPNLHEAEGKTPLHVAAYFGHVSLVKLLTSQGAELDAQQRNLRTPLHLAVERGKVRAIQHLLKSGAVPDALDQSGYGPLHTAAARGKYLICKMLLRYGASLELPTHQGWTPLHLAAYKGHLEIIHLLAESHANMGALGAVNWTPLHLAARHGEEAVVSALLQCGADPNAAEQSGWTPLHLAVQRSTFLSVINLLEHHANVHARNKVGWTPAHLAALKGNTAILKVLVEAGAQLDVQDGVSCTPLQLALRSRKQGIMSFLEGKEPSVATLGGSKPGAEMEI

C=CC(=O)N1CCC(C(=O)NCC(=O)N2CCN(c3nc(-c4cnc(N)nc4C(F)F)nc(N4CCOCC4)n3)CC2)CC1
remaining binding (binding, competition with immobilised ligand; 1 µM): 100%

C[C@@]1(Cc2ccc(C#N)cc2)C(=O)N(c2cc(Cl)cc(Cl)c2)c2ncc(C(=O)NC3(c4nc(C5CCC5)no4)CC3)n21
remaining binding (cell-free assay, competition with immobilised ligand; 1 µM): 100%

CCN1CCN(Cc2ccc(C(=O)Nc3ccc(C)c(Oc4ccc5c(c4)CC(=O)N5)c3)cc2C(F)(F)F)CC1
remaining binding (binding, competition with immobilised ligand; 1 µM): 100%

N[C@@H]1CCN(c2nccc(-c3cnn4ncccc34)n2)C1
remaining binding (binding; 1 µM): 100%

O=C(NCCCN1CCOCC1)c1ccc(Nc2nccc(-c3cc4ccccc4s3)n2)cc1
remaining binding (binding, competition with immobilised ligand; 1 µM): 71%

C[C@@H]1CN(c2cc(-c3n[nH]c4ccc(OC5(C)CC5)cc34)ncn2)C[C@H](C)O1
remaining binding (cell-free assay, competition with immobilised ligand; 0.1 µM): 79%

CNC(=O)[C@@H]1CC[C@@H](n2c(-c3ccc4cnccc4c3)nc3ccc(C(=O)NCc4cccc(C(N)=O)c4)cc32)C1
remaining binding (binding, competition with immobilised ligand; 1 µM): 100%

O=C(c1ccc(Nc2nccc(-c3cc4ccccc4s3)n2)cc1)N1CCC(N2CCCC2)CC1
remaining binding (binding, competition with immobilised ligand; 1 µM): 71%

CO[C@@H](C)c1c(Nc2ccc([C@@H](N(C)C(=O)C3CCS(=O)(=O)CC3)C(F)(F)F)cc2)cnc2cc(Cl)nn12
remaining binding (cell-free assay, competition with immobilised ligand; 1 µM): 100%

Cc1cnc(Nc2ccc(C(=O)N3CCC(N4CCCC4)CC3)cc2)nc1-c1cc2ccccc2s1
remaining binding (binding, competition with immobilised ligand; 1 µM): 62%

O=c1nc(-c2ccccn2)sc2ccccc12
remaining binding (binding, competition with immobilised ligand; 1 µM): 100%

FC(F)(F)Oc1cccc(-c2cnc3ccc(-c4ccncc4)nn23)c1
remaining binding (cell-free assay, competition with immobilised ligand; 5 µM): 70%

CN(CCCC(F)(F)F)c1nccc(-c2cnn3ncccc23)n1
remaining binding (binding; 1 µM): 95%

CCC(=O)N[C@@H]1CC[C@H](C(=O)N(C)c2ccc(-c3nc4ccccc4o3)cc2)C1
remaining binding (cell-free assay, competition with immobilised ligand; 1 µM): 100%

C[C@@H]1CCN(c2nccc(-c3cnn4ncccc34)n2)C1
remaining binding (binding; 1 µM): 81%

COc1cnc(Nc2cccc(S(N)(=O)=O)c2)nc1N1CCN(c2ccccc2)CC1
remaining binding (binding, competition with immobilised ligand; 1 µM): 97%

CN(C)c1ncc(F)c(-c2cnn3ncccc23)n1
remaining binding (binding; 1 µM): 69%

COc1ccc2cc(OCC3(C(=O)O)CN(C(=O)c4ccc(F)cc4)C3)ccc2c1
remaining binding (cell-free assay, competition with immobilised ligand; 1 µM): 86%

COc1ccnn2ncc(-c3ccnc(N(C)C)n3)c12
remaining binding (binding; 1 µM): 78%

O=C(Nc1c[nH]nc1C(=O)NC1CCNCC1)c1cc(F)cc(F)c1
remaining binding (binding, competition with immobilised ligand; 1 µM): 100%
